Reference: ChEMBL document CHEMBL5696444 (Nat Commun, 2017)
The source made the active and inactive calls. No cut-off for these calls is given here.

Experiments:
[1] = target: Tyrosine-protein kinase ABL1 (Homo sapiens) (UniProt P00519); assay: Inhibition of ABL1 (unknown origin) at 1000 nM in the presence of ATP by Kinome scan method relative to control; settings: time > 6.0 hrs
[2] = tested on: HCT-116; assay: Induction of cell cycle arrest in human HCT-116 cells assessed as G2/M phase at 0.5 uM incubated for 6 hrs by flow cytometry analysis (Rvb=25.8%); assay type: functional
[3] = tested on: HCT-116; assay: Induction of cell cycle arrest in human HCT-116 cells assessed as G2/M phase at 0.1 uM incubated for 6 hrs by flow cytometry analysis (Rvb=25.8%); assay type: functional
[4] = tested on: HCT-116; assay: Induction of cell cycle arrest in human HCT-116 cells assessed as sub G0/G1 phase at 10 uM incubated for 24 hrs by flow cytometry analysis (Rvb=2.5%); assay type: functional
[5] = target: Dual specificity protein kinase CLK1 (Homo sapiens) (UniProt P49759); assay: Inhibition of CLK1 (unknown origin) in human HCT-116 cells assessed as increase in CLK1 protein level at 0.5 to 0.1 uM incubated for 6 hrs by immunoblot analysis; assay type: cell-based; settings: dose 0.5-0.1 µM
Dual specificity protein kinase CLK1 (Homo sapiens), sequence (P49759 whole entry, looked up, canonical isoform): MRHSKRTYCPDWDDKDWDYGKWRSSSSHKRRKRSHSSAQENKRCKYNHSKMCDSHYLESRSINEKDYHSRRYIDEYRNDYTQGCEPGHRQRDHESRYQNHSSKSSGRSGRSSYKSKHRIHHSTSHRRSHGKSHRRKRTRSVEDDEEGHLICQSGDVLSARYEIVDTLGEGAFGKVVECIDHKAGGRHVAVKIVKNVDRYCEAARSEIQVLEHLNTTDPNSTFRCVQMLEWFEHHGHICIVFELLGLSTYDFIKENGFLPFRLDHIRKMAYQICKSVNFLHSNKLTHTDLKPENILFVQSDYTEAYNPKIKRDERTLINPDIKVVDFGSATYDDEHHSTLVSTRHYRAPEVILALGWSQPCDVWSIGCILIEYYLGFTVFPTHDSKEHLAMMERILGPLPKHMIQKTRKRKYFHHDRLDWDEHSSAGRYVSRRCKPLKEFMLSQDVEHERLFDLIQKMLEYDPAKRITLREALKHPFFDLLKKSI
Summary of the method: (§1)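 HCT116 cells were treated for 3 or 6 h and lysed in SDS sample buffer (Tris-HCl pH 6.8), then boiled for 5 min. Lysates were run on 5–15% or 4–12% gradient gels and transferred to nitrocellulose or PVDF. Blots were blocked in milk or BSA/TBS-T and probed overnight at 4 °C with anti-phospho-SR (1H4, 1/1000), anti-SR, anti-CLK1 or anti-CLK3 antibodies, with GAPDH as loading control.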

[6] = tested on: HCT-116; assay: Induction of cell cycle arrest in human HCT-116 cells assessed as G2/M phase at 5 uM incubated for 6 hrs by flow cytometry analysis (Rvb=25.8%); assay type: functional
[7] = target: Tyrosine-protein kinase JAK1 (Homo sapiens) (UniProt P23458); assay: Inhibition of JAK1 (unknown origin) at 100 nM in the presence of ATP by Kinome scan method relative to control
[8] = target: Ephrin type-A receptor 5 (Homo sapiens) (UniProt P54756); assay: Inhibition of EPHA5 (unknown origin) at 100 nM in the presence of ATP by Kinome scan method relative to control
[9] = tested on: HCT-116; assay: Induction of cell cycle arrest in human HCT-116 cells assessed as G0/G1 phase at 5 uM incubated for 6 hrs by flow cytometry analysis (Rvb=35.0%); assay type: functional
[10] = target: Fibroblast growth factor receptor 1 (Homo sapiens) (UniProt P11362); assay: Inhibition of FGFR1 (unknown origin) at 100 nM in the presence of ATP by Kinome scan method relative to control
Fibroblast growth factor receptor 1 (Homo sapiens), sequence (P11362 22-822 limits assumed): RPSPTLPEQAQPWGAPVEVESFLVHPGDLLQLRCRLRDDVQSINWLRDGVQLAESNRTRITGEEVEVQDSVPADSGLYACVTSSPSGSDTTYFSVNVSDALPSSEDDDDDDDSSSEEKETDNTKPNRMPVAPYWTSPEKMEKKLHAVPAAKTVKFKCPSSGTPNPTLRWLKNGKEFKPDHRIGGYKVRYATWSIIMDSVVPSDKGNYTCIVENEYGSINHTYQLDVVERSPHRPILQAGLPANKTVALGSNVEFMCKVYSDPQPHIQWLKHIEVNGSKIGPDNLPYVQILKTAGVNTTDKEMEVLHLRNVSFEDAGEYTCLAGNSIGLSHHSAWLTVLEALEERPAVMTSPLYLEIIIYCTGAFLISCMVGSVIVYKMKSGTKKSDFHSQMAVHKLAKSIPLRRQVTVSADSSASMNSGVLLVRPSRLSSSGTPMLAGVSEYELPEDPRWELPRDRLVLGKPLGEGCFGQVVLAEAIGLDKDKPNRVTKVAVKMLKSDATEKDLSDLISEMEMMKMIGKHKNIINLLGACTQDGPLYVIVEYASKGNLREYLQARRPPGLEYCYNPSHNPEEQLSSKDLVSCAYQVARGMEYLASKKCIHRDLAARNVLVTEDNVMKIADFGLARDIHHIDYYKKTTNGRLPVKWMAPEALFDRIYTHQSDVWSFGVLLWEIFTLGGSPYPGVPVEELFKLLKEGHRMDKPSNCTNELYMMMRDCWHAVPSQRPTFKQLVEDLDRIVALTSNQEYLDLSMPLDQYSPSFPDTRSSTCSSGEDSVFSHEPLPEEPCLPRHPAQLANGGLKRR

[11] = tested on: HCT-116; assay: Induction of apoptosis in human HCT-116 cells assessed as early apoptosis at 5 uM incubated for > 6 hrs by annexin V/PI staining based analysis (Rvb=3.29%); assay type: functional
[12] = target: Dual specificity protein kinase CLK1 (Homo sapiens) (UniProt P49759); assay: Inhibition of CLK (unknown origin) in human 184-hTERT cells assessed as induction in alternative splicing effect in MRPS10-GUCA1B level incubated for 6 hrs by RT-PCR analysis; assay type: cell-based; settings: dose 0.2-5 µM
Summary of the method: (§2)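 Cells exposed to graded T3 concentrations for 6 h (chosen to avoid cytotoxicity), with a DMSO vehicle control. Total RNA was reverse-transcribed with oligo-dT primers. Targeted splice or conjoined-gene products were quantified by real-time qPCR or by targeted next-generation sequencing. Conjoined-gene isoform expression was normalized to a sequenced housekeeping gene.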

[13] = target: Dual specificity protein kinase CLK3 (Homo sapiens) (UniProt P49761); assay: Inhibition of CLK3 (unknown origin) in human HCT-116 cells assessed as increase in CLK3 protein level at 0.5 to 0.1 uM incubated for 6 hrs by immunoblot analysis; assay type: cell-based; settings: dose 0.5-0.1 µM; summary of the method: as §1
[14] = target: Ephrin type-A receptor 1 (Homo sapiens) (UniProt P21709); assay: Inhibition of EPHA1 (unknown origin) at 100 nM in the presence of ATP by Kinome scan method relative to control
[15] = target: Inhibitor of nuclear factor kappa-B kinase subunit beta (Homo sapiens) (UniProt O14920); assay: Inhibition of IKBKB (unknown origin) at 1000 nM in the presence of ATP by Kinome scan method relative to control
Inhibitor of nuclear factor kappa-B kinase subunit beta (Homo sapiens), sequence (O14920 whole entry): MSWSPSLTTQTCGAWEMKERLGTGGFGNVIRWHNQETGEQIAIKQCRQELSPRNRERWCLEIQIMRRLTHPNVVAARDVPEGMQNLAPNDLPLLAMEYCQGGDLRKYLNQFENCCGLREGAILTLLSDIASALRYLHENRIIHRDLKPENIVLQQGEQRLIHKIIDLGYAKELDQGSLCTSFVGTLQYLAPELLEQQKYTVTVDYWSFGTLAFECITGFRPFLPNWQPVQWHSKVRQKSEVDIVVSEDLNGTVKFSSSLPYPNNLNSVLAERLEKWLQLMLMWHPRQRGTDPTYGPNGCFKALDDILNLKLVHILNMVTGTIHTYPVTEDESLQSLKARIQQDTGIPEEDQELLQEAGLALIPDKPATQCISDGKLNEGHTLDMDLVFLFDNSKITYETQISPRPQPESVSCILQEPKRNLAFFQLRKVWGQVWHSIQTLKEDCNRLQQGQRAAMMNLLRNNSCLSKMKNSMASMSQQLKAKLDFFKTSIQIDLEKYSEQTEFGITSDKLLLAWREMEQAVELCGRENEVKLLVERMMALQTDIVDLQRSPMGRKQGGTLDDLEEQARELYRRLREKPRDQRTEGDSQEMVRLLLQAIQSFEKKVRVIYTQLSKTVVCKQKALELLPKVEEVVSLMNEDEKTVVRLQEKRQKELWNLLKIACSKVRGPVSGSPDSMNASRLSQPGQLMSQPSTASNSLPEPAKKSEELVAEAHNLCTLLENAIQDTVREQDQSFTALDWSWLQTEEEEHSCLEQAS

[16] = target: Cyclin-dependent kinase 5/CDK5 activator 1 (Homo sapiens) (UniProt Q00535+Q15078); assay: Inhibition of CDK5/p35 (unknown origin) at 1000 nM in the presence of ATP by Kinome scan method relative to control; assay type: protein-complex assay
[17] = target: 3-phosphoinositide-dependent protein kinase 1 (PDPK1) (Homo sapiens) (UniProt O15530); assay: Inhibition of PDK1 Direct (unknown origin) at 1000 nM in the presence of ATP by Kinome scan method relative to control
[18] = target: Serine/threonine-protein kinase pim-1 (Homo sapiens) (UniProt P11309); assay: Inhibition of PIM1 (unknown origin) at 1000 nM in the presence of ATP by Kinome scan method relative to control
Serine/threonine-protein kinase pim-1 (Homo sapiens), sequence (P11309 whole entry, looked up): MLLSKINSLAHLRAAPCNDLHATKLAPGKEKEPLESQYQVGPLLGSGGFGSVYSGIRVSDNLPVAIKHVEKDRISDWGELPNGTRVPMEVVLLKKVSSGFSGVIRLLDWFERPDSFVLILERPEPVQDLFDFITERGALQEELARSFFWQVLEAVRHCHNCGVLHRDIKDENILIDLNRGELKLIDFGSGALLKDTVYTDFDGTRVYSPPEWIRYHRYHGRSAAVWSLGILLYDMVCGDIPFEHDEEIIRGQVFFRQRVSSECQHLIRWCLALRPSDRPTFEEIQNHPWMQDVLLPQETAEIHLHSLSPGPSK

[19] = target: Serine/threonine-protein kinase Chk1 (Homo sapiens) (UniProt O14757); assay: Inhibition of CHEK1 (unknown origin) at 100 nM in the presence of ATP by Kinome scan method relative to control
[20] = target: Ephrin type-A receptor 2 (Homo sapiens) (UniProt P29317); assay: Inhibition of EPHA2 (unknown origin) at 100 nM in the presence of ATP by Kinome scan method relative to control
Ephrin type-A receptor 2 (Homo sapiens), sequence (P29317 whole entry): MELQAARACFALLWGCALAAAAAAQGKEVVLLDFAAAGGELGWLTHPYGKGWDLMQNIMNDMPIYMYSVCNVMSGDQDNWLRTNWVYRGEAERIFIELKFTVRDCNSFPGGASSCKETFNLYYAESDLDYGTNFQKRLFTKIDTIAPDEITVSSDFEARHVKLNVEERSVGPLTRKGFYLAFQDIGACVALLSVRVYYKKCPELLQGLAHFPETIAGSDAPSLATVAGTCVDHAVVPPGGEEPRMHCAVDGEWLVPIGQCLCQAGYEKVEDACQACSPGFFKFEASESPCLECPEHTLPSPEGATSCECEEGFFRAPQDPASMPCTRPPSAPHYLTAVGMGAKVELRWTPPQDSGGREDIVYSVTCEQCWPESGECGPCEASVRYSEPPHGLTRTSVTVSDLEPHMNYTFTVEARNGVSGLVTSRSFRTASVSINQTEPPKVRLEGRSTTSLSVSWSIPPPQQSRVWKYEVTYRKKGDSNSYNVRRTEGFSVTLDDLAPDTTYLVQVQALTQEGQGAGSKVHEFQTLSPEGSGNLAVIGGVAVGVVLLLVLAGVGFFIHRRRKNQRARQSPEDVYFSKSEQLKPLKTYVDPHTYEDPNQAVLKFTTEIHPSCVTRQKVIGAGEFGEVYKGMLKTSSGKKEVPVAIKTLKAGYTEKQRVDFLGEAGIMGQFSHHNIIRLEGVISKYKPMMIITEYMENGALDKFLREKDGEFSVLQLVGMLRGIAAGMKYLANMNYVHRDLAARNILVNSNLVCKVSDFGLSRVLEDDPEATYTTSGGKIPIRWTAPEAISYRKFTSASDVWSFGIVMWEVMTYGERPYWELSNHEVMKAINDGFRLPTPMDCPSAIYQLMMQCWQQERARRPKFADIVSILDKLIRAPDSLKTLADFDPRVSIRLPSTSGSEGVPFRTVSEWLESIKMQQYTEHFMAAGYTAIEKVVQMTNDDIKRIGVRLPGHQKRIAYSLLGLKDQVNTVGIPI

[21] = target: Dual specificity tyrosine-phosphorylation-regulated kinase 4 (Homo sapiens) (UniProt Q9NR20); assay: Inhibition of DYRK4 (unknown origin) at 1110 nM in the presence of ATP by Kinome scan method relative to control; settings: time > 6.0 hrs
[22] = target: Serine/threonine-protein kinase PLK1 (Homo sapiens) (UniProt P53350); assay: Inhibition of PLK1 (unknown origin) at 100 nM in the presence of ATP by Kinome scan method relative to control
Serine/threonine-protein kinase PLK1 (Homo sapiens), sequence (P53350 whole entry): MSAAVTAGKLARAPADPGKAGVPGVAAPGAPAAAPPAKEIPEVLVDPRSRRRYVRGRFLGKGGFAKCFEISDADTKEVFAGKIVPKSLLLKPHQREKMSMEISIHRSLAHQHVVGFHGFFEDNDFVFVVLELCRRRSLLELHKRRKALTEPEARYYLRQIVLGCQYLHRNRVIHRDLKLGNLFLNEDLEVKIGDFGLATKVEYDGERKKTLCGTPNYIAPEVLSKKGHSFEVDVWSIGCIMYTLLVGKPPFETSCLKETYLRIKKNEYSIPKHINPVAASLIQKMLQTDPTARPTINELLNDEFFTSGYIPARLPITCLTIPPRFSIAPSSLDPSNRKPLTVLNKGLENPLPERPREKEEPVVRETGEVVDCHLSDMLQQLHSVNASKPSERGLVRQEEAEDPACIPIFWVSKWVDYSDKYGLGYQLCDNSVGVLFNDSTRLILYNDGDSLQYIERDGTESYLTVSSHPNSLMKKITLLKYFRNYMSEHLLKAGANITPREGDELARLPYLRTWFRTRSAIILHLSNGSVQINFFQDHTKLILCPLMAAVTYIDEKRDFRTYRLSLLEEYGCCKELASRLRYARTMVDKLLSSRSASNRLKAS

[23] = tested on: HCT-116; assay: Induction of cell cycle arrest in human HCT-116 cells assessed as S phase at 1 uM incubated for 24 hrs by flow cytometry analysis (Rvb=46.4%); assay type: functional
[24] = tested on: HCT-116; assay: Induction of cell cycle arrest in human HCT-116 cells assessed as sub G0/G1 phase at 5 uM incubated for 6 hrs by flow cytometry analysis (Rvb=1.6%); assay type: functional
[25] = target: Mast/stem cell growth factor receptor Kit (Homo sapiens) (UniProt P10721); assay: Inhibition of KIT (unknown origin) at 1000 nM in the presence of ATP by Kinome scan method relative to control
[26] = target: Dual specificity protein kinase CLK1 (Homo sapiens) (UniProt P49759); assay: Inhibition of CLK (unknown origin) in human HCT-116 cells assessed as induction in alternative splicing effect in S6K skipped exon incubated for 6 hrs by RT-PCR analysis; assay type: cell-based; settings: dose 0.2-5 µM; summary of the method: as §2
[27] = tested on: HCT-116; assay: Induction of cell cycle arrest in human HCT-116 cells assessed as sub G0/G1 phase at 0.1 uM incubated for 6 hrs by flow cytometry analysis (Rvb=1.6%); assay type: functional
[28] = tested on: HCT-116; assay: Induction of cell cycle arrest in human HCT-116 cells assessed as G0/G1 phase at 0.5 uM incubated for 24 hrs by flow cytometry analysis (Rvb=35.7%); assay type: functional
[29] = target: Dual specificity protein kinase CLK1 (Homo sapiens) (UniProt P49759); assay: Inhibition of CLK (unknown origin) in human MDA-MB-468 cells assessed as SRSF1 phosphorylation level incubated for 3 hrs by immunoblot analysis; assay type: cell-based

Tyrosine-protein kinase ABL1 (Homo sapiens), sequence (P00519 whole entry): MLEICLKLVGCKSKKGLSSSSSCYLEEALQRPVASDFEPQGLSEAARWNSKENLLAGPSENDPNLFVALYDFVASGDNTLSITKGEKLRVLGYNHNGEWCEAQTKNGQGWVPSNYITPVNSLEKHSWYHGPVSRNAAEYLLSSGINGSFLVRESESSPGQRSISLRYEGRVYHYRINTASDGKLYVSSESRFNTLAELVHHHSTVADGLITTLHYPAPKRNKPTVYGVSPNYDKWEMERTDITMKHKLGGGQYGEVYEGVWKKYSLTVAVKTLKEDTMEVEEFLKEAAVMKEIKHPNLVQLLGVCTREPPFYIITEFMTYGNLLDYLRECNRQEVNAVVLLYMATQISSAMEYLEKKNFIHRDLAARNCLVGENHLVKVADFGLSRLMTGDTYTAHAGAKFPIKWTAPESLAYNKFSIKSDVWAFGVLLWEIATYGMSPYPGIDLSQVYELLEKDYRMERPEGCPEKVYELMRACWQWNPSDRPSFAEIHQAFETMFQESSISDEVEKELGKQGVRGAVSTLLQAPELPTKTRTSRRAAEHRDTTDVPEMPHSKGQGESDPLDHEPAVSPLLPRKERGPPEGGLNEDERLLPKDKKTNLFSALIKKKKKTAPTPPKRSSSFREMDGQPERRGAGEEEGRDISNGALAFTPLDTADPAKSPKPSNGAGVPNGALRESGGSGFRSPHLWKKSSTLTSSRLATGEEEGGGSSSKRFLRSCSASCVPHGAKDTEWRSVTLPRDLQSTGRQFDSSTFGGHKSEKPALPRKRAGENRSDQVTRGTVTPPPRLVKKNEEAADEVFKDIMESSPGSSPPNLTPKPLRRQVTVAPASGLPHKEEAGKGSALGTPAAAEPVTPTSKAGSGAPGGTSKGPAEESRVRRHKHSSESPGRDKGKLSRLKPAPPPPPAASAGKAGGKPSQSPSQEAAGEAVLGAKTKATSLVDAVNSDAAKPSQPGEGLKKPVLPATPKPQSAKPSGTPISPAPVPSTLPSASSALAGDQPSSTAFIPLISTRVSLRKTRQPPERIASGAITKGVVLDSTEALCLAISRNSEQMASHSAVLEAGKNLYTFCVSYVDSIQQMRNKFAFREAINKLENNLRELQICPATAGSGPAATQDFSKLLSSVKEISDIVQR

CN1CCN(C(=O)C(C)(C)c2ccc(C(=O)Nc3cn4cc(-c5ccncc5)ccc4n3)cc2)CC1 [T3-CLK]
inhibition [1]: 56%
Activity [2]: 34.8%
Activity [3]: 30.5%
Activity [4]: 19%
inhibition [5]: Active
Activity [6]: 34.5%
inhibition [7]: 11%
inhibition [8]: -6%
Activity [9]: 28.1%
inhibition [10]: 4%
Activity [11]: 4.32%
inhibition [12]: Dose-Dependent Effect
inhibition [13]: Active
inhibition [14]: -2%
inhibition [15]: -5%
inhibition [16]: -1%
inhibition [17]: 2%
inhibition [18]: 11%
inhibition [19]: 10%
inhibition [20]: -4%
inhibition [21]: -3%
inhibition [22]: 8%
Activity [23]: 46.7%
Activity [24]: 2.2%
inhibition [25]: 37%
inhibition [26]: Dose-Dependent Effect
Activity [27]: 1.5%
Activity [28]: 11.4%
inhibition [29]: Active
